Reference: ChEMBL document CHEMBL3526153, “Metabolism of gambogic acid in rats: a rare intestinal metabolic pathway responsible for its final disposition” (Drug Metab Dispos, 2011)

Key:
[1] = Drug level in PBS buffer treated with gambogic acid at 50 uM preincubated for 10 mins followed by NADPH addition measured after 1 hr by LC-DAD-MS/MS analysis in absence of liver microsomes; assay type: physicochemical
In short: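 Control incubation with no microsomes: GA 50 μM (added in 5.0 μL acetonitrile) in 0.1 M PBS pH 7.4, 1.0 mL, preincubated 10 min at 37 °C with shaking. NADPH added to 6.0 mM final, then 1 h at 37 °C, duplicate. Stopped with ice-cold acetonitrile, centrifuged, supernatant dried under N2, reconstituted in mobile phase. LC-MS/MS with negative ESI, isocratic 65% acetonitrile.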

[2] = Drug level in rat liver microsomes assessed as CYP450-mediated compound formation treated with gambogic acid at 50 uM preincubated for 10 mins followed by NADPH addition measured after 1 hr by LC-DAD-MS/MS analysis; assay type: ADME
In short: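 GA 50 µM with rat liver microsomes 1.0 mg/mL in 0.1 M PBS pH 7.4, pre-incubated 10 min at 37 °C. Started with NADPH (6.0 mM final) and run 1 h at 37 °C. Controls lacked NADPH or microsomes; duplicate. Stopped with ice-cold acetonitrile, centrifuged, supernatant dried and reconstituted. Isocratic LC (65% acetonitrile), negative-ion ESI MS/MS.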

[3] = Drug level in Sprague-Dawley rat feces treated with gambogic acid at 4 mg/kg, iv measured over 24 hrs by LC-DAD-MS/MS analysis; assay type: ADME, organism-based; set-up: dose 4 mg/kg, route intravenous; settings: in vivo
In short: (§1)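 SD rats (250 ± 20 g), n=4, given GA 4 mg/kg i.v. via tail vein in 2 mL; feces pooled 0–24 h and stored at −20 °C. Feces (0.6 g) homogenized in 50% acetonitrile, sonicated, centrifuged, filtered, then ethyl acetate extraction. Analysed by C18 LC-DAD-MS/MS (gradient 38–80% acetonitrile, 10 mM ammonium acetate, 40 °C), negative ESI.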

[4] = Retention time of the compound in Sprague-Dawley rat bile treated with gambogic acid at 4 mg/kg, iv measured over 24 hrs by LC-DAD-MS/MS analysis; assay type: ADME, organism-based; set-up: dose 4 mg/kg, route intravenous; settings: in vivo
In short: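 SD rats, n=4, bile-duct cannulated under chloral hydrate and allowed 1 h recovery. GA 4 mg/kg i.v.; bile collected on ice, pooled 0–24 h. C18 LC-DAD-MS/MS at 0.25 mL/min with acetonitrile gradient (38% to 80%) in 10 mM ammonium acetate, 40 °C, negative ESI.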

Plasma = assay: Drug level in Sprague-Dawley rat plasma treated with gambogic acid at 4 mg/kg, iv measured over 4 hrs by LC-DAD-MS/MS analysis; assay type: ADME, organism-based; set-up: dose 4 mg/kg, route intravenous; settings: in vivo
In short: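 Six SD rats given GA 4 mg/kg i.v. via tail vein. Tail blood taken into heparin at 0.033–4 h; plasma separated at 3000 × g, 4 °C, and pooled 0–4 h. 1 mL extracted with 4 mL ethyl acetate, dried, reconstituted. Isocratic 68% acetonitrile, LC-MS/MS in negative ESI.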

[5] = Drug level in intestine (unknown origin) treated with gambogic acid; assay type: ADME, tissue-based
In short: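 Intestinal contents from undosed rats homogenized in 5 mL water. 100 μL of 1.0 mg/mL GA solution added, incubated about 24 h at 37 °C, duplicate. 1.0 mL extracted with ethyl acetate. LC-MS/MS with negative ESI, SIM at m/z 709.3 plus full and product-ion scans, acetonitrile gradient 50–90%.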

[6] = Drug level in Sprague-Dawley rat gut treated with gambogic acid at 4 mg/kg, iv; assay type: ADME, organism-based; set-up: dose 4 mg/kg, route intravenous; settings: in vivo
[7] = Retention time of the compound in Sprague-Dawley rat feces treated with gambogic acid at 4 mg/kg, iv measured over 24 hrs by LC-DAD-MS/MS analysis; assay type: ADME, organism-based; set-up: dose 4 mg/kg, route intravenous; settings: in vivo; in short: as §1
Liver microsome = assay: Drug level in rat liver microsomes treated with gambogic acid at 50 uM preincubated for 10 mins followed by UDPGA addition measured after 2 hrs by LC-MS/MS analysis; assay type: ADME
In short: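 Rat liver microsomes 1.0 mg/mL pretreated with alamethicin 50 μg/mg protein. GA 50 μM, saccharic acid-1,4-lactone 6 mM, in 0.05 M Tris-HCl pH 7.4. Preincubated 10 min at 37 °C, started with UDPGA (6.0 mM final), run 2 h at 37 °C, duplicate. Quenched with ice-cold acetonitrile. LC-MS/MS in negative ESI with acetonitrile gradient 50–95%.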

## CC(C)=CCC[C@]1(C)C=Cc2c(O)c3c(c(CC=C(C)C)c2O1)O[C@]12C(C3=O)C(O)[C@@H]3C[C@H]1C(C)(C)O[C@@]2(C/C=C(/C)C(=O)O)C3=O (stereo not given in full)
[1]
  Drug metabolism: metabolite_detected
[2]
  Drug metabolism: metabolite_detected
[3]
  Drug metabolism: metabolite_detected
[4]
  Retention_time: 39.5 min
Plasma
  Drug metabolism: metabolite_detected

## CC(C)=CCC[C@]1(C)C=Cc2c(O)c3c(c(CC=C(C)C)c2O1)O[C@]12[C@H]4C[C@H](C(=O)[C@]1(C/C=C(/C)C(=O)O[C@@H]1O[C@H](CO)[C@@H](O)[C@H](O)[C@H]1O)OC4(C)C)C1OC12C3=O (stereo not given in full)
[4]
  Retention_time: 39 min

## CC(C)=CCC[C@]1(C)C=Cc2c(O)c3c(c(CC=C(C)C)c2O1)O[C@]12[C@H]4C[C@H](C(=O)[C@]1(C/C=C(/C)C(=O)O)OC4(C)C)C1OC12C3=O (stereo not given in full)
[2]
  Drug metabolism: metabolite_detected
[3]
  Drug metabolism: metabolite_detected
[4]
  Retention_time: 43.8 min

## CC(C)=CCC[C@]1(C)C=Cc2c(O)c3c(c(CC=C(C)C)c2O1)O[C@]12C(C3=O)[C@H](S(=O)(=O)O)[C@@H]3C[C@H]1C(C)(C)O[C@@]2(C/C=C(/C)C(=O)O)C3=O (stereo not given in full)
[5]
  Drug metabolism: metabolite_detected
[6]
  Drug metabolism: metabolite_detected
[7]
  Retention_time: 16.9 min

## CC(C)=CCC[C@]1(C)C=Cc2c(O)c3c(c(CC=C(C)C)c2O1)O[C@]12C(=C[C@@H]4C[C@H]1C(C)(C)O[C@@]2(C/C=C(/C)C(=O)O[C@@H]1O[C@H](C(=O)O)[C@@H](O)[C@H](O)[C@H]1O)C4=O)C3=O
Liver microsome
  Drug metabolism: metabolite_detected
[3]
  Drug metabolism: metabolite_detected
[4]
  Retention_time: 23.6 min
